Test results as given in ChEMBL document CHEMBL4834396, “Molecular Recognition and Imaging of Human Telomeric G-Quadruplex DNA in Live Cells: A Systematic Advancement of Thiazole Orange Scaffold To Enhance Binding Specificity and Inhibition of Gene Expression” (J Med Chem, 2021).
Active and inactive are the calls of the source. No cut-off for these calls is given here.

Columns and labels:
[1] = test system: Quadruplex DNA [UNDEFINED MUTATION]; experiment: Effect on confirmation of telomeric Htg24 G-quadruplex DNA G16A mutant (unknown origin) assessed as parallel topology at 5 uM at pH 7.4 by circular dichroism analysis; assay type: nucleic-acid assay; conditions: Homo sapiens
Procedure, shortened: (§1)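 CD spectra recorded on G4-DNA and ligand, each at 5 μM, in 10 mM Tris-HCl, pH 7.4, with 60 mM KCl. Scan range 220–340 nm in a 1 mm quartz cuvette, 1 nm bandwidth and step, 0.5 s/point. Each spectrum is the average of three scans.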

[2] = test system: Quadruplex DNA [UNDEFINED MUTATION]; experiment: Binding affinity to telomeric Htg24 G-quadruplex DNA G17T mutant (unknown origin) assessed as negative fluorescence signal at 5 uM under pH condition 7.4 by fluorescence titration analysis; assay type: nucleic-acid assay; conditions: Homo sapiens
Procedure, shortened: (§2)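 Ligand 5 μM mixed with wild-type or point-mutant Htg24 in Tris-HCl buffer with 60 mM KCl; signal change calculated as (F mutant − F wild type)/F wild type.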

DNA = experiment: Binding affinity to ds26 DNA (unknown origin) assessed as dissociation constant by isothermal titration calorimetric analysis; assay type: nucleic-acid assay
Procedure, shortened: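 ITC at 25 °C: DNA preannealed at 95 °C for 5 min, cooled and held at 4 °C overnight, in 25 mM KH2PO4, 60 mM KCl, pH 7.4, 0.5% DMSO. DNA 10 μM in cell, ligand 500 μM in syringe; 19 injections of 4 s, 150 s apart, 750 rpm stirring; blank heat subtracted before model fitting.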

[3] = test system: Quadruplex DNA [UNDEFINED MUTATION]; experiment: Binding affinity to telomeric Htg24 G-quadruplex DNA T18G mutant (unknown origin) assessed as negative fluorescence signal at 5 uM under pH condition 7.4 by fluorescence titration analysis; assay type: nucleic-acid assay; conditions: Homo sapiens
Procedure, shortened: (§3)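 Ligand held at 5 μM and mixed with each Htg24 point mutant in Tris-HCl buffer containing 60 mM KCl, pH 7.4. Fluorescence was read, and the signal change was computed as (F mutant − F wild type)/F wild type.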

HeLa [4] = experiment: Antiproliferative activity against human HeLa cells assessed as reduction in cell viability […] by MTT assay; assay type: functional, cell-based
[5] = test system: Quadruplex DNA [UNDEFINED MUTATION]; experiment: Effect on confirmation of telomeric Htg24 G-quadruplex DNA G22A mutant (unknown origin) assessed as hybrid topology at 5 uM at pH 7.4 by circular dichroism analysis; assay type: nucleic-acid assay; conditions: Homo sapiens; procedure, shortened: as §1
[6] = test system: Quadruplex DNA [UNDEFINED MUTATION]; experiment: Binding affinity to telomeric Htg24 G-quadruplex DNA G15T mutant (unknown origin) assessed as fluorescence signal at 5 uM under pH condition 7.4 by fluorescence titration analysis; assay type: nucleic-acid assay; conditions: Homo sapiens
[7] = Drug uptake in nucleolus of human U87 cells assessed as change in fluorescence signal at 5 uM for 30 mins co-stained with DAPI for 10 mins followed by treating with RNase and measured after 30 mins by confocal laser fluorescence microscopic analysis; assay type: ADME, subcellular; conditions: u-87mg atcc, 1.167 h, time 70 min
[8] = test system: Quadruplex DNA [UNDEFINED MUTATION]; experiment: Binding affinity to telomeric Htg24 G-quadruplex DNA G23T mutant (unknown origin) assessed as fluorescence signal at 5 uM under pH condition 7.4 by fluorescence titration analysis; assay type: nucleic-acid assay; conditions: Homo sapiens; procedure, shortened: as §3
[9] = test system: Quadruplex DNA [UNDEFINED MUTATION]; experiment: Binding affinity to telomeric Htg24 G-quadruplex DNA G17C mutant (unknown origin) assessed as negative fluorescence signal at 5 uM under pH condition 7.4 by fluorescence titration analysis; assay type: nucleic-acid assay; conditions: Homo sapiens; procedure, shortened: as §2
[10] = test system: Quadruplex DNA [UNDEFINED MUTATION]; experiment: Binding affinity to telomeric Htg24 G-quadruplex DNA G16A mutant (unknown origin) assessed as negative fluorescence signal at 5 uM under pH condition 7.4 by fluorescence titration analysis; assay type: nucleic-acid assay; conditions: Homo sapiens; procedure, shortened: as §2
[11] = test system: Quadruplex DNA [UNDEFINED MUTATION]; experiment: Binding affinity to telomeric Htg24 G-quadruplex DNA G15C mutant (unknown origin) assessed as fluorescence signal at 5 uM under pH condition 7.4 by fluorescence titration analysis; assay type: nucleic-acid assay; conditions: Homo sapiens
Quadruplex DNA [12] = experiment: Binding affinity to G4 quadruplex DNA in human HeLa cells assessed as BG4 foci formation at 10 to 20 uM; assay type: cell-based; conditions: dose 10-20 µM
[13] = test system: Quadruplex DNA [UNDEFINED MUTATION]; experiment: Binding affinity to telomeric Htg24 G-quadruplex DNA G17A mutant (unknown origin) assessed as negative fluorescence signal at 5 uM under pH condition 7.4 by fluorescence titration analysis; assay type: nucleic-acid assay; conditions: Homo sapiens; procedure, shortened: as §2
[14] = test system: Quadruplex DNA [UNDEFINED MUTATION]; experiment: Effect on confirmation of telomeric Htg24 G-quadruplex DNA A14G mutant (unknown origin) assessed as hybrid topology at 5 uM at pH 7.4 by circular dichroism analysis; assay type: nucleic-acid assay; conditions: Homo sapiens; procedure, shortened: as §1
[15] = test system: Quadruplex DNA [UNDEFINED MUTATION]; experiment: Binding affinity to telomeric Htg24 G-quadruplex DNA G21A mutant (unknown origin) assessed as strong fluorescence signal at 5 uM under pH condition 7.4 by fluorescence titration analysis; assay type: nucleic-acid assay; conditions: Homo sapiens; procedure, shortened: as §2
Quadruplex DNA [16] = experiment: Stabilization of telomeric Htg24 G-quadruplex DNA (unknown origin) assessed as inhibition of DNA amplification at 20 uM by PCR analysis; assay type: nucleic-acid assay
Procedure, shortened: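 Taq polymerase stop assay: Htg24 or its non-G4 mutant template (5 μM) with 2 μM of each oligomer, […] and ligand at 0–20 μM. Cycling was 94 °C for 5 min, then 30 cycles of 94/56/72 °C at 30 s each. Products were resolved on 15% PAGE and stained with SYBR Gold.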

[17] = test system: Quadruplex DNA [UNDEFINED MUTATION]; experiment: Effect on confirmation of telomeric Htg24 G-quadruplex DNA T19G mutant (unknown origin) assessed as hybrid topology at 5 uM at pH 7.4 by circular dichroism analysis; assay type: nucleic-acid assay; conditions: Homo sapiens; procedure, shortened: as §1
[18] = test system: Quadruplex DNA [UNDEFINED MUTATION]; experiment: Binding affinity to telomeric Htg24 G-quadruplex DNA G23C mutant (unknown origin) assessed as fluorescence signal at 5 uM under pH condition 7.4 by fluorescence titration analysis; assay type: nucleic-acid assay; conditions: Homo sapiens; procedure, shortened: as §3
Quadruplex DNA [19] = experiment: Binding affinity to telomeric Htg24 G-quadruplex DNA (unknown origin) assessed as fold increase in fluorescence signal at 5 uM under pH condition 7.4 by fluorescence method; assay type: nucleic-acid assay
Procedure, shortened: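 Ligand 5 μM with each nucleic acid at 15 μM in 10 mM Tris-HCl pH 7.4, 60 mM KCl; emission enhancement expressed as F/F0 against ligand without DNA.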

[20] = test system: Quadruplex DNA [UNDEFINED MUTATION]; experiment: Binding affinity to telomeric Htg24 G-quadruplex DNA G22C mutant (unknown origin) assessed as negative fluorescence signal at 5 uM under pH condition 7.4 by fluorescence titration analysis; assay type: nucleic-acid assay; conditions: Homo sapiens; procedure, shortened: as §3
HeLa [21] = experiment: Effect on telomere length in human HeLa cells assessed as reduction of telomere length incubated for 18 days by qRT-PCR analysis; assay type: functional, cell-based; conditions: dose 0.5-4 µM, time 18.0 day
Procedure, shortened: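 HeLa cells were treated with graded compound concentrations (0–4 μM) for 18 days. Genomic DNA was isolated by proteinase K digestion and phenol/chloroform extraction. Relative telomere length was measured by qPCR against hRPLPO using the ΔΔCt method; three independent experiments.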

[22] = test system: Quadruplex DNA [UNDEFINED MUTATION]; experiment: Binding affinity to telomeric Htg24 G-quadruplex DNA G16T mutant (unknown origin) assessed as negative fluorescence signal at 5 uM under pH condition 7.4 by fluorescence titration analysis; assay type: nucleic-acid assay; conditions: Homo sapiens; procedure, shortened: as §2
[23] = test system: Quadruplex DNA [UNDEFINED MUTATION]; experiment: Binding affinity to telomeric Htg24 G-quadruplex DNA G11A mutant (unknown origin) assessed as fluorescence signal at 5 uM under pH condition 7.4 by fluorescence titration analysis; assay type: nucleic-acid assay; conditions: Homo sapiens
Quadruplex DNA [24] = experiment: Binding affinity to c-myc promoter G-quadruplex DNA Pu22 (unknown origin) assessed as equilibrium binding constant at 5 uM at 25 degreeC by […]; assay type: nucleic-acid assay
Procedure, shortened: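 Fluorescence titration: ligand 5 μM in 10 mM Tris-HCl pH 7.4 with 60 mM KCl, nucleic acid added until saturation, 25 °C. Keq from nonlinear fit of F/F0 to an independent-site model.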

MCF7 = experiment: Antiproliferative activity against human MCF7 cells assessed as reduction in cell viability […] by MTT assay; assay type: functional, cell-based

Compound: CN(C)c1ccc(/C=C/c2cc(/C=C3\Sc4ccccc4N3CCCN3CCOCC3)c3ccccc3[n+]2C)cc1.[I-]
- Activity [1]: Active
- Activity [2]: Active
- Kd (DNA): 2.97 µM
- Activity [3]: Active
- IC50 (HeLa [4]): 16.3 µM
- Activity [5]: Active
- Activity [6]: inactive
- Drug uptake [7]: Not Active
- Activity [8]: inactive
- Activity [9]: Active
- Activity [10]: Active
- Activity [11]: inactive
- Activity (Quadruplex DNA [12]): Active
- Activity [13]: Active
- Activity [14]: Active
- Activity [15]: Active
- Activity (Quadruplex DNA [16]): Active
- Activity [17]: Active
- Activity [18]: inactive
- fold change (FC) (Quadruplex DNA [19]): 120
- Activity [20]: Active
- Activity (HeLa [21]): Dose-Dependent Effect
- Activity [22]: Active
- Activity [23]: inactive
- Kb (Quadruplex DNA [24]): 309000 M⁻¹
- IC50 (MCF7): 14.5 µM
